Active and inactive are the calls of the source. The calls are words filed in the database; no cut-off is given here.
Key:
[1] = system: Rattus norvegicus; experiment: Antihyperglycemic effect in streptozotocin-induced diabetic Wistar rat assessed as reduction of plasma glucose level at 100 mg/kg, po relative to untreated control; set-up: scale not given: the % may be the effect or the level left
[2] = system: Rattus norvegicus; experiment: Antihyperglycemic effect in normal Wistar rat assessed as attenuation of increase of plasma glucose level at 0.1 mg/kg, iv bolus measured 5 mins after intravenous glucose challenge test
[3] = system: Rattus norvegicus; experiment: Antihyperglycemic effect in streptozotocin-induced diabetic Wistar rat assessed as reduction of plasma glucose level at 0.1 mg/kg, iv bolus after 30 mins relative to untreated control; type: functional; set-up: scale not given: the % may be the effect or the level left
Method in brief: (§1)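 STZ (60 mg/kg) given to fasted rats; animals with plasma glucose of 20 mmol/L or more plus diabetic features were used two weeks later. Fasted rats got an i.v. bolus of catalpol in normal saline (0.01–0.15 mg/kg) or vehicle. Tail-vein blood was drawn under pentobarbital at 30 min. Glucose was read enzymatically in duplicate, and activity was calculated as [(Gi−Gt)/Gi]×100%. n=8 per group.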

[4] = system: Rattus norvegicus; experiment: Antihyperglycemic effect in streptozotocin-induced diabetic Wistar rat assessed as reduction of plasma glucose level at 0.1 mg/kg, iv bolus after 30 mins; type: functional, organism-based; set-up: dose 0.1 mg/kg
Method in brief: as §1

[5] = system: Rattus norvegicus; experiment: Antihyperglycemic effect in streptozotocin-induced diabetic Wistar rat assessed as reduction of plasma glucose level at 0.01 mg/kg, iv bolus after 30 mins relative to untreated control; type: functional; set-up: scale not given: the % may be the effect or the level left
Method in brief: as §1

[6] = system: Hepatocyte; experiment: Increase in glycogen synthesis in streptozotocin-induced diabetic Wistar rat hepatocyte assessed as [U14C]glucose incorporation in to glycogen […] by ethanol precipitation assay; type: functional, cell-based
Method in brief: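 Hepatocytes from STZ-diabetic rats were isolated by collagenase perfusion (>90% viable by trypan blue). After 30 min preincubation in KRBB at 37 °C, they were incubated with [U-14C]-glucose (0.25 µCi/mL) plus test agent (10-8–10-6 M) for 1 h with shaking. Glycogen label was measured by ethanol precipitation and expressed as pmol/mg protein. n=8; compared against vehicle blanks.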

[7] = system: Rattus norvegicus; experiment: Antihyperglycemic effect in normal Wistar rat assessed as attenuation of increase of plasma glucose level at 0.1 mg/kg, iv bolus measured 20 mins after intravenous glucose challenge test
[8] = system: Rattus norvegicus; experiment: Antihyperglycemic effect in iv bolus dosed streptozotocin-induced diabetic Wistar rat assessed as reduction of plasma glucose level after 30 mins; type: functional, organism-based
Method in brief: as §1

[9] = system: Rattus norvegicus; experiment: Antihyperglycemic effect in streptozotocin-induced diabetic Wistar rat assessed as reduction of plasma glucose level at 0.15 mg/kg, iv bolus after 30 mins; type: functional, organism-based; set-up: dose 0.15 mg/kg
Method in brief: as §1

[10] = system: Rattus norvegicus; experiment: Antihyperglycemic effect in normal Wistar rat assessed as attenuation of increase of plasma glucose level at 0.1 mg/kg, iv bolus measured 30 mins after intravenous glucose challenge test
[11] = system: Soleus muscle; experiment: Increase in uptake of 2-[1-14C]-deoxy-D-glucose in streptozotocin-induced diabetic Wistar rat isolated soleus muscle after 30 mins by beta counter; type: functional, tissue-based
Method in brief: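 Soleus strips came from STZ-diabetic rats. They were preincubated 30 min in KRBB (pH 7.4, 37 °C, 1 mmol/L glucose, 1% BSA, 5% CO2/O2), then exposed 30 min to test agent (10-8–10-6 M). Next came 5 min with 2-[1-14C]-deoxy-D-glucose (1 µCi/mL). Tissue was digested in NaOH and counted by β-counter. Non-specific uptake with 20 µmol/L cytochalasin B was subtracted. n=8.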

With `CN(C)C(=N)NC(=N)N` [METFORMIN] the Activity [1] was 32%.
`OC[C@H]1O[C@@H](O[C@@H]2OC=C[C@H]3[C@H](O)[C@@H]4O[C@]4(CO)[C@@H]23)[C@H](O)[C@@H](O)[C@@H]1O` [CATALPOL] was tested, and the Activity [2] was “Active”, the Activity [3] was 24.33% and the Activity [4] was “Active”. The Activity [5] was 8.53%, the Activity [6] was “Dose-dependent effect” and the Activity [7] was “Active”. The Activity [8] was “Dose-dependent effect”, the Activity [9] was “Active” and the Activity [10] was “inactive”. For the same compound, the Activity [11] was “Dose-dependent effect”.
